Fam108B counter = counter-screen for RBBP9 inhibitors: inhibitors of mouse Fam108B; recombinant Fam108B, FP-Rh probe fluorescence polarization; inhibition, % at 9.51 µM; actives 0.33% (n = 300,000); AID 1947;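 active = inhibition above the screen mean inhibition plus 3 SD, computed separately per campaign, cut at about 18% in these data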;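 note: inhibitors lower polarization as less probe binds the enzyme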
PME-1 primary = blocks human protein phosphatase methylesterase 1; Q9Y570; actives 0.53% (n = 320,000); recombinant PME-1, FP-Rh probe fluorescence polarization; inhibition, % at 5.9 µM; AID 2130;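 active = inhibition above the campaign mean of all compounds plus 3 SD, cut at about 26% in these data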;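 note: competitive labeling of PME-1 active site by serine hydrolase directed probe; inhibitors block probe labeling so polarization falls and inhibition rises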
TCR-CD3 inh = blocks the human TCR-CD3 interaction. TAMRA-labeled TCR probe fluorescence, biochemical. actives 0.37% (n = 360,000). AID 651800. inhibition, % at 9.4 µM;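 note: recombinant mutant TCR 2C K166C tagged with TAMRA read by polarization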
ABHD4 inh = inhibits mouse alpha/beta hydrolase domain 4; Q8VD66; inhibition, % at 8.92 µM; purified mABHD4, FP-Rh probe fluorescence polarization; AID 720543; actives 0.54% (n = 370,000);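 active = inhibition exceeding the mean over every tested compound plus 3 SD, cut at about 30% in these data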
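Assay system: mABHD4 protein; medium: HEPES pH 7.0, NaCl, Pluronic buffer; dosing: 8.92 µM, single dose; schedule: 45 min + 60 min at 25 °C; signal: FP readout, ex 525 nm / em 598 nm; read-out: normalized percent inhibition of probe labeling; repeats: single replicate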
SIAE inh = inhibitors of human sialic acid acetylesterase SIAE | inhibition, % at 9.66 µM | Q9HAT2 | AID 1053197 | SIAE FP-Rh probe binding, fluorescence polarization | actives 0.69% (n = 370,000);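 active = inhibition above a cutoff: mean of compounds within the control limits plus 3 SD of those, cut at about 17% in these data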
Target sequence (Q9HAT2 whole entry, looked up): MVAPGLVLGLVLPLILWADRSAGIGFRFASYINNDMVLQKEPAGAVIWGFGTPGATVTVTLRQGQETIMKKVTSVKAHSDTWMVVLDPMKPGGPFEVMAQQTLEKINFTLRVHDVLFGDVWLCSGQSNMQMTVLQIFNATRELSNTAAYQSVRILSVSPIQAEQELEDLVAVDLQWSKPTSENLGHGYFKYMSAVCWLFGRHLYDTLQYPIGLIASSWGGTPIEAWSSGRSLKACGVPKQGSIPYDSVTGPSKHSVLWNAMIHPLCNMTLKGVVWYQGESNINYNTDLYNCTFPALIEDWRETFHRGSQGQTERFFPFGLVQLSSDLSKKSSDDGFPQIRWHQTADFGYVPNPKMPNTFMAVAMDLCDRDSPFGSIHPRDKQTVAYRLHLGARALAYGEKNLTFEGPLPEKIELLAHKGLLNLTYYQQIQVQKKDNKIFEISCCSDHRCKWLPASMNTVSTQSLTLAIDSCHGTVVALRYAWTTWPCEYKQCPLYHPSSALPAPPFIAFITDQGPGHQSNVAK
HTRA1 inhibitor = inhibitors of human serine peptidase HTRA1; recombinant HTRA1, FP-rhodamine activity-based probe, fluorescence polarization; inhibition, % at 5.96 µM; actives 0.5% (n = 340,000); AID 504803; in the data active = inhibition above about 36%
BSA TAMRA ctr = interferes with TAMRA-BSA probe, flagging TCR-CD3 hits; shares compounds with TCR-CD3 inh; TAMRA-labeled BSA probe fluorescence counterscreen; inhibition, % at 9.4 µM; actives 10% (n = 1,200); AID 652035; in the data active = inhibition above about 23%
TCR-CD3 inh conf = confirmation of human TCR-CD3 interaction inhibitors | actives 48% (n = 1,200) | shares compounds with TCR-CD3 inh | inhibition, % at 9.4 µM | TAMRA-labeled TCR probe fluorescence binding assay
Of the large screens only hits and unclear results are named; the others gave an inactive call (follow-up assays come after a bar, where shown). Only some compounds are listed: those with a hit (about 1.8% of all), similar ones and a draw of the others. Cut-off read from the data, not from the text of the source, unless noted: active = inhibition above about 19%; inactive = the rest.

CC1=Nc2ccccc2/C1=C/c1nc(-c2ccc(C)s2)oc1O	TCR-CD3 inh 19 | BSA TAMRA ctr inactive | TCR-CD3 inh conf inactive
COc1ccccc1-c1cc(N)n(S(=O)(=O)c2cccc3nsnc23)n1	none
Cn1c(=O)n(C)c2cc(/C=N/N=C3/NC(=O)C(CC(=O)O)S3)ccc21 (configuration not stated)	TCR-CD3 inh 41.4 | BSA TAMRA ctr inactive | TCR-CD3 inh conf 21.5
Cc1ncc(CO)c2c1Oc1nc(-c3ccccc3)nc(SCC(=O)Nc3cccc(O)c3)c1C2	TCR-CD3 inh 21 | BSA TAMRA ctr inactive | TCR-CD3 inh conf inactive
COc1ccc(/C(C)=N/NC(=O)c2cccc(S(=O)(=O)N3CCCC3)c2)c(O)c1	TCR-CD3 inh 34 | BSA TAMRA ctr inactive | TCR-CD3 inh conf 20
O=S1(=O)C=CCN1Cc1cn(Cc2ccccc2)nn1	none (no result: Fam108B counter, PME-1 primary, TCR-CD3 inh, HTRA1 inhibitor)
Nc1[nH]c(C(=O)c2ccccc2)c(-c2ccc(Br)cc2)c1C(=O)NCCc1c[nH]c2ccccc12	none (no result: Fam108B counter, PME-1 primary, HTRA1 inhibitor)
CCN(CC)S(=O)(=O)c1ccc(NC(=O)C2c3ccccc3Oc3ccccc32)cc1	TCR-CD3 inh 45.5 | BSA TAMRA ctr inactive | TCR-CD3 inh conf inactive
COCCCNC(=S)Nc1ccc2nc(N3CCOCC3)cc(C)c2c1	none
CCOC(=O)C1=C(N)Oc2cc(C)oc(=O)c2C1c1cccnc1 (configuration not stated)	TCR-CD3 inh 21 | BSA TAMRA ctr inactive | TCR-CD3 inh conf inactive
C[C@H](O)[C@@H]1C(=O)N2CCc3c([nH]c4cccc(-c5ccccc5)c34)[C@@H]2C[C@@H]1N(C)C(=O)OCc1ccccc1	TCR-CD3 inh 21.1 (no result: Fam108B counter, PME-1 primary, HTRA1 inhibitor) | BSA TAMRA ctr inactive | TCR-CD3 inh conf inactive
CN(C)c1ccc(C(CNC(=O)c2ccccc2Br)c2c[nH]c3ccccc23)cc1 (configuration not stated)	none
Cc1cc(NC(=O)C(C)SCC(=O)NCc2ccc(F)cc2)no1 (configuration not stated)	none (no result: Fam108B counter)
Cc1ccc(S(=O)(=O)N2CCC(C(=O)NNC(=O)c3ccccc3O)CC2)cc1C	TCR-CD3 inh 41.3 | BSA TAMRA ctr inactive | TCR-CD3 inh conf 32.4
Nc1c(C(=O)Nc2ccccc2)sc2nc(-c3cccnc3)ccc12	none (no result: HTRA1 inhibitor)
CCN(CC)S(=O)(=O)c1ccc(NC(=O)Nc2cccc(C(F)(F)F)c2)cc1	TCR-CD3 inh 81.2 | BSA TAMRA ctr 24.0 | TCR-CD3 inh conf 53.5
O=C(O)C1CC=CCC1C(=O)N1CCN(c2nc(-c3ccccc3Cl)c3cc(Br)ccc3n2)CC1 (configuration not stated)	TCR-CD3 inh 51.8 | BSA TAMRA ctr inactive | TCR-CD3 inh conf inactive
COc1ccc(CC(=O)NCc2ccc3c(c2)cc(C)n3C)cc1OC	none
CC(=O)C(C)Oc1ccc(Cc2ncc(C(F)(F)F)cc2Cl)cc1 (configuration not stated)	none
CCC1CCC(N2CCN(c3ccc([N+](=O)[O-])cc3)CC2)CC1 (configuration not stated)	none (no result: Fam108B counter, PME-1 primary)
O=C(NNC(=O)c1c(O)c2ccccc2[nH]c1=O)c1ccccc1	TCR-CD3 inh 41 | BSA TAMRA ctr inactive | TCR-CD3 inh conf 22
CN(c1ccccc1)S(=O)(=O)c1ccc2c(c1)OCCO2	none (no result: Fam108B counter, PME-1 primary)
NS(=O)(=O)c1ccc(N=Nc2c[nH]c(=O)c(O)c2)cc1	TCR-CD3 inh 26 | BSA TAMRA ctr inactive | TCR-CD3 inh conf 36
O=C(c1ccccc1Cc1ccccc1)N1CCN(S(=O)(=O)c2ccccc2Br)CC1	none
O=C(N/N=C\c1cn(-c2ccccc2)nc1-c1ccccc1)c1ccc(Br)o1	none
Cc1ccc(-n2c(SCC(=O)NN=Cc3c[nH]c4ccccc34)nnc2-c2ccccc2)cc1	none (no result: Fam108B counter, PME-1 primary, TCR-CD3 inh, HTRA1 inhibitor)
COC(=O)Nc1ccc(S(=O)(=O)NNC(=O)c2c(O)c3ccccc3[nH]c2=O)cc1	TCR-CD3 inh 24 | BSA TAMRA ctr inactive | TCR-CD3 inh conf 26
NC(=O)c1ccc(-n2nnnc2SCC(=O)c2ccc(O)c(O)c2)cc1	TCR-CD3 inh 28 | BSA TAMRA ctr inactive | TCR-CD3 inh conf 39
Nc1nnc(CC(=O)N/N=C\c2cc([N+](=O)[O-])ccc2O)s1	TCR-CD3 inh 36 | BSA TAMRA ctr inactive | TCR-CD3 inh conf 25
